Values after ≈ are worked out from the molar mass of the structure shown. Active and inactive are the calls of the source. The rule behind the calls is not given here.
Tests used:
[1] = target: T1, Vitamin D3 receptor (Mus musculus) (UniProt P48281); test: Activation of VDR in mouse C3H10T1/2 cells assessed as change in Cyp24A1 mRNA expression at 5 uM after 24 hrs by q-PCR analysis relative to control; format: cell-based
T1 sequence (whole entry): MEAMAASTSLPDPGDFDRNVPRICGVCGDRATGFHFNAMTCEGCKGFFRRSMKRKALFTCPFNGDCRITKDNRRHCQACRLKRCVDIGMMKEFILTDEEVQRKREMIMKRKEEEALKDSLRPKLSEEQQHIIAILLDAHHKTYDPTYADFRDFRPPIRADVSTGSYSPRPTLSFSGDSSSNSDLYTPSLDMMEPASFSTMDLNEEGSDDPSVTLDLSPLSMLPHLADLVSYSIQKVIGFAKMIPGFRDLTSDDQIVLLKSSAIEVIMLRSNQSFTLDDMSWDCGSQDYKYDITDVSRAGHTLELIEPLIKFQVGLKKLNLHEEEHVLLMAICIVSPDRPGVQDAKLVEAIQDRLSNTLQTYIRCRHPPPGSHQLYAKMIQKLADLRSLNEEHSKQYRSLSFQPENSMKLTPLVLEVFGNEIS

[2] = species: Mus musculus; test: Inhibition of Hedgehog signaling pathway in Sufu-deficient mouse C3H10T1/2 cells assessed as change in CYP24A1 mRNA expression at 5 uM after 24 hrs by q-PCR analysis; set-up: scale not given: the % may be the effect or the level left
[3] = Kinetic solubility of the compound in pH 4 phosphate buffered saline; format: physicochemical; settings: read-out: Kinetic_solubility
Procedure, shortened: (§1)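 Kinetic solubility was run in PBS at pH 4.0 and at pH 7.4 under a standard contract protocol. Compound concentration was measured by LC-MS/MS.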

[4] = Inhibition of Hedgehog signaling pathway in VDR-deficient mouse C3H10T1/2 cells assessed as reduction in oxysterol-induced Gli1 mRNA expression after 24 hrs by q-PCR analysis; settings: C3H 10T1/2, 24 h
[5] = Inhibition of Hedgehog signaling pathway in mouse C3H10T1/2 cells assessed as reduction in oxysterol-induced Gli1 mRNA expression after 24 hrs by q-PCR analysis; format: cell-based; settings: C3H 10T1/2, 24 h
[6] = Kinetic solubility of the compound in pH 7.4 phosphate buffered saline; format: physicochemical; settings: read-out: Kinetic_solubility; procedure, shortened: as §1
[7] = Half life in human liver microsomes at 1 uM by LC-MS/MS analysis
[8] = species: Mus musculus; test: Inhibition of Hedgehog signaling pathway in VDR-deficient mouse C3H10T1/2 cells assessed as change in CYP24A1 mRNA expression at 5 uM after 24 hrs by q-PCR analysis; set-up: scale not given: the % may be the effect or the level left
[9] = species: Mus musculus; test: Inhibition of Hedgehog signaling pathway in VDR-deficient mouse C3H10T1/2 cells assessed as reduction in oxysterol-induced Gli1 mRNA expression at 5 uM after 24 hrs by q-PCR analysis
[10] = Clearance in human liver microsomes assessed per mg protein at 1 uM by LC-MS/MS analysis
[11] = species: Mus musculus; test: Inhibition of Hedgehog signaling pathway in Sufu-deficient mouse C3H10T1/2 cells assessed as reduction in oxysterol-induced Gli1 mRNA expression at 5 uM after 24 hrs by q-PCR analysis
[12] = Inhibition of Hedgehog signaling pathway in Sufu-deficient mouse C3H10T1/2 cells assessed as reduction in oxysterol-induced Gli1 mRNA expression after 24 hrs by q-PCR analysis; settings: C3H 10T1/2, 24 h
[13] = target: T2, Vitamin D3 receptor (Mus musculus, UniProt P48281); test: Activation of VDR in mouse ASZ001 cells assessed as change in Cyp24A1 mRNA expression after 48 hrs by q-PCR analysis; format: cell-based
T2 sequence (P48281 whole entry): T1 sequence (whole entry)
Procedure, shortened: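 In ASZ001 cells, full dose-response Cyp24A1 mRNA measurement by qPCR was done relative to DMSO control (1.0). EC50 values are mean ± SEM of at least two separate experiments performed in triplicate.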

[14] = target: T1, Vitamin D3 receptor (Mus musculus); test: Activation of VDR in mouse ASZ001 cells assessed as change in Cyp24A1 mRNA expression at 1 uM after 48 hrs by q-PCR analysis relative to control; format: cell-based
[15] = Inhibition of Hedgehog signaling pathway in mouse ASZ001 cells assessed as reduction in […] Gli1 mRNA expression after 48 hrs by q-PCR analysis; format: cell-based; settings: ASZ001, 48 h
[16] = species: Mus musculus; test: Inhibition of Hedgehog signaling pathway in VDR-deficient mouse C3H10T1/2 cells assessed as change in CYP24A1 mRNA expression at 1 uM after 24 hrs by q-PCR analysis; set-up: scale not given: the % may be the effect or the level left
[17] = species: Mus musculus; test: Inhibition of Hedgehog signaling pathway in Sufu-deficient mouse C3H10T1/2 cells assessed as reduction in oxysterol-induced Gli1 mRNA expression at 1 uM after 24 hrs by q-PCR analysis
[18] = species: Mus musculus; test: Inhibition of Hedgehog signaling pathway in mouse C3H10T1/2 cells assessed as residual oxysterol-induced Gli1 mRNA expression at 5 uM after 24 hrs by q-PCR analysis relative to oxysterol alone
[19] = species: Mus musculus; test: Inhibition of Hedgehog signaling pathway in Sufu-deficient mouse C3H10T1/2 cells assessed as change in CYP24A1 mRNA expression at 1 uM after 24 hrs by q-PCR analysis; set-up: scale not given: the % may be the effect or the level left
[20] = Half life in rat liver homogenates; format: ADME, tissue-based
[21] = species: Mus musculus; test: Inhibition of Hedgehog signaling pathway in VDR-deficient mouse C3H10T1/2 cells assessed as reduction in oxysterol-induced Gli1 mRNA expression at 1 uM after 24 hrs by q-PCR analysis
[22] = tested on: Medulloblastoma cell; test: Antiproliferative activity against medulloblastoma cells derived from conditional patched knockout mouse after 48 hrs by [3H]-thymidine incorporation assay; format: functional
Procedure, shortened: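 Primary tumour cells from Math1-Cre;Ptc fl/fl medulloblastoma were isolated and cultured in vitro, then incubated with analogue for 48 h in a proliferation assay. GI50 is mean ± SEM of at least two separate experiments performed in triplicate.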

[23] = species: Mus musculus; test: Inhibition of Hedgehog signaling pathway in mouse C3H10T1/2 cells assessed as reduction in oxysterol-induced Gli1 mRNA expression at 1 uM after 24 hrs by q-PCR analysis relative to oxysterol alone; format: cell-based; set-up: scale not given: the % may be the effect or the level left
Procedure, shortened: (§2)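 Gli1 transcription was induced in C3H10T1/2 cells by co-treating with 20(S)-OHC and 22(S)-OHC (5 µM each) plus analogue for 24 h. Gli1 mRNA was quantified by qPCR and expressed as % of the oxysterol-only control (set to 100%). Data are mean ± SEM of at least two separate experiments run in triplicate.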

[24] = target: T1, Vitamin D3 receptor (Mus musculus); test: Activation of VDR in mouse ASZ001 cells assessed as change in Cyp24A1 mRNA expression at 5 uM after 48 hrs by q-PCR analysis relative to control; format: cell-based
[25] = target: T1, Vitamin D3 receptor (Mus musculus); test: Activation of VDR in mouse ASZ001 cells assessed as change in Cyp24A1 mRNA expression at 2.5 uM after 48 hrs by q-PCR analysis relative to control; format: cell-based
[26] = target: T1, Vitamin D3 receptor (Mus musculus); test: Activation of VDR in mouse C3H10T1/2 cells assessed as change in Cyp24A1 mRNA expression at 2.5 uM after 24 hrs by q-PCR analysis relative to control; format: cell-based
[27] = species: Mus musculus; test: Inhibition of Hedgehog signaling pathway in mouse C3H10T1/2 cells assessed as reduction in oxysterol-induced Gli1 mRNA expression at 2.5 uM after 24 hrs by q-PCR analysis relative to oxysterol alone; format: cell-based; procedure, shortened: as §2

Row | SMILES | Activity [1] [%] | Activity [2] [%] | solubility kinetic [3] [ng/mL] | IC50 [4] [nM] | IC50 [5] [nM] | solubility kinetic [6] [ng/mL] | Activity [8] [%] | inhibition [9] | Hedgehog inhibition activity call (active/not active) [11] | IC50 [12] [nM] | EC50 [13] [nM] | Activity [14] [%] | IC50 [15] [nM] | % Gli1 activity [18] [%] | GI50 [22] [nM] | other results
1 | CC(C)CCC[C@@H](C)[C@H]1CC[C@H]2[C@@H](Nc3ccc(O)cc3)CCC[C@]12C | 45 | 1.2 | 0.62 (≈ 1.73 nM) | 3900 | 400 | 2.6 (≈ 7.27 nM) | 8.1 | inactive | inactive | 3100 | – | – | – | – | – | half-life at 1 µM ([7]; liver microsomes): 0.95 h; CLH [10]: 12
2 | CCC(CC)(c1ccc(OCC(O)CO)c(C)c1)c1ccc(OCC(O)C(C)(C)C)c(C)c1 (stereo unspecified) [LG-190178] | – | – | – | 1900 | 0.25 | – | – | – | – | – | 7.7 | 13000 | 0.23 | – | – | Activity [16]: 250%
3 | CS(=O)(=O)c1ccc(C(=O)Nc2ccc(Cl)c(-c3ccccn3)c2)c(Cl)c1 [VISMODEGIB] | – | – | – | – | 82 | – | – | – | Active | – | – | – | 40 | 0.9 | – | inhibition [17]: inactive
4 | C=C1/C(=C\C=C2/CCC[C@]3(C)[C@@H]([C@H](C)CCCC(C)(C)O)CC[C@@H]23)C[C@@H](O)C[C@@H]1O [CALCITRIOL] | > 30000 | – | – | – | – | – | – | – | – | – | – | > 30000 | – | – | 1400 | Activity [19]: 590%; inhibition [17]: inactive; half-life [20]: > 2 h; inhibition [21]: inactive; Activity [23]: 30%; Activity [16]: 530%
5 | C[C@H](CCCC(C)(C)O)[C@H]1CC[C@H]2[C@@H](Nc3ccc(O)cc3)CCC[C@]12C | 15000 | 51 | 2400 (≈ 6420 nM) | 4900 | 890 to 900 | 4.2 (≈ 11.2 nM) | 140 | inactive | inactive | 2900 | 600 | – | 200 | 11 | 2200 | Activity [24]: > 30000%
6 | CC(C)CCC[C@@H](C)[C@H]1CC[C@H]2[C@H](CNc3cccc(O)c3)CCC[C@]12C | 13 | – | – | – | 3800 | – | – | – | – | – | – | – | 1200 | 13 | – | Activity [25]: 7.8%
7 | C=C1CC[C@H](O)C/C1=C/C=C1\CCC[C@]2(C)[C@@H]([C@H](C)CCCC(C)(C)O)CC[C@@H]12 [CALCIFEDIOL ANHYDROUS] | – | – | – | – | 400 | – | – | – | – | – | 600 | 11000 | 500 | – | – | Activity [26]: > 30000%; % Gli1 activity [27]: 9.2%
8 | C=C1CC[C@H](O)C/C1=C/C=C1\CCC[C@]2(C)[C@@H]([C@H](C)CCCC(C)C)CC[C@@H]12 [CHOLECALCIFEROL] | – | 2.9 | – | 4500 | – | – | 5.5 | inactive | – | > 10000 | 900 | – | – | – | 5800 | inhibition [11]: inactive
9 | CC(C)CCC[C@@H](C)[C@H]1CC[C@H]2[C@H](CNc3ccc(O)cc3)CCC[C@]12C | 8.9 | – | 0.13 (≈ 0.35 nM) | – | 600 | 2.7 (≈ 7.27 nM) | – | – | – | – | – | – | 600 | 1.9 | 2100 | Activity [25]: 5.8%; half-life at 1 µM ([7]; microsomes): > 3.85 h; CLH [10]: < 3

Source: ChEMBL document CHEMBL4382241, “Synthesis and evaluation of third generation vitamin D3 analogues as inhibitors of Hedgehog signaling” (Eur J Med Chem, 2019)
